From ChEMBL document CHEMBL1649200, “Concurrent titration and determination of antibiotic resistance in ureaplasma species with identification of novel point mutations in genes associated with resistance” (2009)
Values after ≈ are worked out from the molar mass of the structure shown.

Key:
Assay type in all cases: functional
[1] = test system: Ureaplasma parvum; test: Antimicrobial activity against Ureaplasma parvum SV1 isolate UHWQ3 after 48 hrs by modified broth microdilution technique; settings: SV1 isolate UHWQ3, 48 h
In short: (§1)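 Full-plate broth microdilution in ureaplasma selective medium (10% porcine serum, urea, phenol red, starting pH 6.65). A doubling-dilution antibiotic gradient from 64 to 0.0625 mg/liter is run, with an antibiotic-free column. An overnight culture of unknown CCU is added 1:10, then titrated 10-fold at right angles. Plates are sealed and held 48 h at 37°C. The MIC is the lowest concentration preventing colour change, read at 10⁴ CCU relative to the antibiotic-free control.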

[2] = test system: Ureaplasma urealyticum; test: Antimicrobial activity against Ureaplasma urealyticum isolate HPA20 after 48 hrs by modified broth microdilution technique; settings: isolate HPA20, 48 h; in short: as §1
[3] = test system: Ureaplasma parvum; test: Antimicrobial activity against Ureaplasma parvum isolate UHWJM after 48 hrs by modified broth microdilution technique; in short: as §1
[4] = test system: Ureaplasma urealyticum; test: Antimicrobial activity against Ureaplasma urealyticum isolate HPA6 after 48 hrs by modified broth microdilution technique; settings: isolate HPA6, 48 h; in short: as §1
[5] = test system: Ureaplasma urealyticum; test: Antimicrobial activity against Ureaplasma urealyticum isolate HPA17 after 48 hrs by modified broth microdilution technique; settings: isolate HPA17, 48 h; in short: as §1
[6] = test system: Ureaplasma parvum; test: Antimicrobial activity against Ureaplasma parvum SV1 isolate HPA18 after 48 hrs by modified broth microdilution technique; settings: SV1 isolate HPA18, 48 h; in short: as §1
[7] = test system: Ureaplasma parvum; test: Antimicrobial activity against Ureaplasma parvum SV14 isolate HPA32 after 48 hrs by modified broth microdilution technique; settings: SV14 isolate HPA32, 48 h; in short: as §1
[8] = test system: Ureaplasma parvum; test: Antimicrobial activity against Ureaplasma parvum isolate UHWP2 after 48 hrs by modified broth microdilution technique; settings: isolate UHWP2, 48 h; in short: as §1
[9] = test system: Ureaplasma parvum; test: Antimicrobial activity against Ureaplasma parvum SV1 isolate UHWO10 after 48 hrs by modified broth microdilution technique; settings: SV1 isolate UHWO10, 48 h; in short: as §1
[10] = test system: Ureaplasma urealyticum; test: Antimicrobial activity against Ureaplasma urealyticum isolate HPA12 after 48 hrs by modified broth microdilution technique; settings: isolate HPA12, 48 h; in short: as §1
[11] = test system: Ureaplasma urealyticum; test: Antimicrobial activity against Ureaplasma urealyticum isolate HPA3 after 48 hrs by modified broth microdilution technique; settings: isolate HPA3, 48 h; in short: as §1
[12] = test system: Ureaplasma parvum; test: Antimicrobial activity against Ureaplasma parvum SV6 isolate HPA23 after 48 hrs by modified broth microdilution technique; settings: SV6 isolate HPA23, 48 h; in short: as §1
[13] = test system: Ureaplasma parvum; test: Antimicrobial activity against Ureaplasma parvum SV9 containing tetM gene; in short: as §1

Compound | MIC [1] [µg/mL] | MIC [2] [µg/mL] | MIC [3] [µg/mL] | MIC [4] [µg/mL] | MIC [5] [µg/mL] | MIC [6] [µg/mL] | MIC [7] [µg/mL] | MIC [8] [µg/mL] | MIC [9] [µg/mL] | MIC [10] [µg/mL] | MIC [11] [µg/mL] | MIC [12] [µg/mL] | MIC [13] [µg/mL]
O=C(O)c1cn(C2CC2)c2cc(N3CCNCC3)c(F)cc2c1=O [CIPROFLOXACIN] | 4 (≈ 12.1 µM) | 4 (≈ 12.1 µM) | 4 (≈ 12.1 µM) | 4 (≈ 12.1 µM) | 4 (≈ 12.1 µM) | 8 (≈ 24.1 µM) | < 2 | 4 (≈ 12.1 µM) | 4 (≈ 12.1 µM) | 4 (≈ 12.1 µM) | 4 (≈ 12.1 µM) | < 2 | –
CC[C@H]1OC(=O)[C@H](C)[C@@H](O[C@H]2C[C@@](C)(OC)[C@@H](O)[C@H](C)O2)[C@H](C)[C@@H](O[C@@H]2O[C@H](C)C[C@H](N(C)C)[C@H]2O)[C@](C)(O)C[C@@H](C)C(=O)[C@H](C)[C@@H](O)[C@]1(C)O [ERYTHROMYCIN] | 4 (≈ 5.45 µM) | 8 (≈ 10.9 µM) | 4 (≈ 5.45 µM) | 8 (≈ 10.9 µM) | 8 (≈ 10.9 µM) | 4 (≈ 5.45 µM) | 8 (≈ 10.9 µM) | 4 (≈ 5.45 µM) | > 64 | 8 (≈ 10.9 µM) | 4 (≈ 5.45 µM) | 4 (≈ 5.45 µM) | 4 (≈ 5.45 µM)
CC[C@H]1OC(=O)[C@H](C)[C@@H](O[C@H]2C[C@@](C)(OC)[C@@H](O)[C@H](C)O2)[C@H](C)[C@@H](O[C@@H]2O[C@H](C)C[C@H](N(C)C)[C@H]2O)[C@](C)(O)C[C@@H](C)CN(C)[C@H](C)[C@@H](O)[C@]1(C)O [AZITHROMYCIN] | < 0.25 | < 0.25 | < 0.25 | < 0.25 | 0.5 (≈ 0.668 µM) | < 0.25 | < 0.25 | < 0.25 | 2 (≈ 2.67 µM) | < 0.25 | 0.5 (≈ 0.668 µM) | < 0.25 | –
CC[C@H]1OC(=O)[C@H](C)[C@@H](O[C@H]2C[C@@](C)(OC)[C@@H](O)[C@H](C)O2)[C@H](C)[C@@H](O[C@@H]2O[C@H](C)C[C@H](N(C)C)[C@H]2O)[C@](C)(OC)C[C@@H](C)C(=O)[C@H](C)[C@@H](O)[C@]1(C)O [CLARITHROMYCIN] | < 0.125 | < 0.125 | < 0.125 | < 0.125 | < 0.125 | < 0.125 | < 0.125 | < 0.125 | 4 (≈ 5.35 µM) | < 0.125 | < 0.125 | < 0.125 | –

More lines, in order of falling MIC [1], values ahead:

MIC [1] [µg/mL] | MIC [2] [µg/mL] | MIC [3] [µg/mL] | MIC [4] [µg/mL] | MIC [5] [µg/mL] | MIC [6] [µg/mL] | MIC [7] [µg/mL] | MIC [8] [µg/mL] | MIC [9] [µg/mL] | MIC [10] [µg/mL] | MIC [11] [µg/mL] | MIC [12] [µg/mL] | MIC [13] [µg/mL] | Compound
1 (≈ 2.25 µM) | 2 (≈ 4.5 µM) | 2 (≈ 4.5 µM) | 2 (≈ 4.5 µM) | 1 (≈ 2.25 µM) | 2 (≈ 4.5 µM) | 1 (≈ 2.25 µM) | 2 (≈ 4.5 µM) | 1 (≈ 2.25 µM) | 2 (≈ 4.5 µM) | 2 (≈ 4.5 µM) | 64 (≈ 144 µM) | > 64 | CN(C)[C@@H]1C(O)=C(C(N)=O)C(=O)[C@@]2(O)C(O)=C3C(=O)c4c(O)cccc4[C@@](C)(O)[C@H]3C[C@@H]12 [TETRACYCLINE]
0.25 | 0.5 | 0.5 | 0.5 | 0.25 | 0.25 | 0.25 | 0.5 | 0.25 | 0.5 | 0.5 | 16 | 64 | C[C@H]1c2cccc(O)c2C(=O)C2=C(O)[C@]3(O)C(=O)C(C(N)=O)=C(O)[C@@H](N(C)C)[C@@H]3[C@@H](O)[C@@H]21.O [DOXYCYCLINE]
